Results published in PubChem BioAssay AID651740 (Broad Institute, 2012).
About 1,200 (21%) of roughly 5,600 compounds were called active. Roughly 3% stayed inconclusive and do not appear here. The list is a sample of the results. A number with no mark means an inactive call.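 How the source made its calls: active means mean inhibition above about 95%, with at least 55% of replicates also reaching it (limit read from the data); inconclusive means meets just one of the two conditions; inactive means meets neither condition.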

assay: inhibitors of intracellular T. cruzi replication, confirmation, NIH3T3 host cells, beta-gal parasites, cherry-pick, set 2 (AID 651740);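 further: plate controls were neutral control median for no effect and positive control median for full effect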; settings: T. cruzi beta-gal in NIH3T3, GalScreen luminescence, 90 h; at 2.09 µM; active compounds read high
In short: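 Material: beta-gal T. cruzi in mouse NIH/3T3 fibroblasts / Medium: DMEM, 2% FBS, 1% PSG / Also added: T. cruzi trypomastigotes, 5000 per well / Compound: single dose, 100 nL pinned DMSO compound / Timing: ≥90 h co-culture with compound, 60 min detection reagent / Technique: GalScreen lysis and luminescent beta-gal signal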

SMILES	inhibition
C[C@H]1CN([C@@H](C)CO)S(=O)(=O)c2ccc(C#Cc3cccc(F)c3)cc2O[C@@H]1CN(C)S(=O)(=O)c1cn(C)cn1	24.7%
C[C@@H]1CN([C@@H](C)CO)S(=O)(=O)c2ccc(C#Cc3ccc(F)cc3)cc2O[C@H]1CN(C)S(C)(=O)=O	27.8%
C[C@@H]1CN([C@H](C)CO)S(=O)(=O)c2ccc(-c3cccc(F)c3)cc2O[C@H]1CN(C)S(=O)(=O)c1ccc(F)cc1	74.9%
C[C@H](CO)N1C[C@H](C)[C@@H](CN(C)Cc2ccc(C(F)(F)F)cc2)OCCCC[C@H](C)Oc2ccc(NC(=O)C3CCCCC3)cc2C1=O	106% (active)
C[C@@H]1CCCCO[C@@H](CN(C)CC2CC2)[C@H](C)CN([C@H](C)CO)C(=O)c2cc(NC(=O)C3CCCCC3)ccc2O1	89.3%
COc1ccc(NC(=O)N(C)C[C@@H]2OCCCC[C@@H](C)Oc3ccc(NS(=O)(=O)c4ccc(Cl)cc4)cc3C(=O)N([C@H](C)CO)C[C@H]2C)cc1	44.3%
C[C@H]1CCCCO[C@@H](CN(C)C(=O)NC2CCCCC2)[C@@H](C)CN([C@@H](C)CO)C(=O)c2cc(NS(=O)(=O)c3ccc(Cl)cc3)ccc2O1	68%
C[C@H](CO)N1C[C@H](C)[C@@H](CN(C)S(=O)(=O)c2ccccc2F)Oc2ncc(C#Cc3ccccc3F)cc2C1=O	93.7%
C[C@@H]1CN([C@H](C)CO)C(=O)c2cc(NC(=O)Nc3ccc(F)cc3)ccc2O[C@@H](C)CCCCO[C@H]1CN(C)Cc1ccc(Cl)c(Cl)c1	114% (active)
C[C@@H]1CCCCO[C@H](CN(C)Cc2ccccc2)[C@H](C)CN([C@H](C)CO)C(=O)c2cc(NS(=O)(=O)c3ccc(Cl)cc3)ccc2O1	107% (active)
COc1ccc(-c2ccc3c(c2)[C@@H]2[C@@H](CCN2C(=O)Cc2ccccn2)[C@H](CO)N3C)cc1	84.9%
CC(C)CC#Cc1ccc2c(c1)O[C@H](CN(C)Cc1cccnc1)[C@H](C)CN([C@@H](C)CO)S2(=O)=O	81.2%
COc1ccccc1NC(=O)N1CCCCN2[C@H](C1)[C@H](c1ccc(-c3ccccc3)cc1)[C@@H]2CO	65%
C[C@@H]1CN([C@@H](C)CO)C(=O)c2cc(C#CC3CCCCC3)cnc2O[C@H]1CN(C)S(=O)(=O)c1ccccc1	85.8%
CCS(=O)(=O)N1CCCCN2[C@@H](CO)[C@@H](c3ccc(-c4ccccc4)cc3)[C@@H]2C1	27.5%
C[C@@H]1CN([C@@H](C)CO)S(=O)(=O)c2ccc(C#CCC3CCCC3)cc2O[C@H]1CN(C)C(=O)CC1CC1	64.9%
COc1ccc(-c2ccc([C@H]3[C@H]4CN(C(=O)c5ccc6c(c5)OCO6)CCCCN4[C@H]3CO)cc2)cc1	50.5%
